From ChEMBL document CHEMBL1138921, “Discovery of 3,5-bis(trifluoromethyl)benzyl L-arylglycinamide based potent CCR2 antagonists” (Bioorg Med Chem Lett, 2006)

Experiments:
[1] = biological target: T1, C-C chemokine receptor type 2 (Homo sapiens, UniProt P41597); assay: Displacement of [125I]MCP1 from human CCR2 expressed in CHO cells; format: cell-based
Method in brief: (§1)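 Competition binding: CHO cells stably expressing human CCR2b (5 × 10⁴) incubated with ¹²⁵I-hMCP-1 (20–50 pM) plus varied unlabeled competitor, 60 min, room temperature, in 50 mM HEPES, 5 mM MgCl₂, 1 mM CaCl₂, pH 7.4. Ended by filtration through polyethyleneimine-soaked GF/B filters, washed with 25 mM HEPES pH 7.5/500 mM NaCl. Values given as IC₅₀ or % inhibition at 1 µM.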

[2] = biological target: T1, C-C chemokine receptor type 2; assay: Displacement of [125I]MCP1 from human CCR2 expressed in CHO cells at 1 uM; format: cell-based; method in brief: as §1
Target sequence in this assay (P41597 whole entry, looked up): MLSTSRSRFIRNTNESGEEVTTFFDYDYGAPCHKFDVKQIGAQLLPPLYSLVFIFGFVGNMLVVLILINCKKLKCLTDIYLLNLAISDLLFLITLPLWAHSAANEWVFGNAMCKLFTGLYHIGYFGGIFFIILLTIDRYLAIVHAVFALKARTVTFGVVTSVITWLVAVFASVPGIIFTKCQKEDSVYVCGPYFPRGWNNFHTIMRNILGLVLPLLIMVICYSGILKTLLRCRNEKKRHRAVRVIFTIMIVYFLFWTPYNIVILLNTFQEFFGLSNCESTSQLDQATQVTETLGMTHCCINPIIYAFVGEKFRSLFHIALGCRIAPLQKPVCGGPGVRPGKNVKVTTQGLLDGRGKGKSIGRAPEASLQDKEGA

| Compound | IC50 [1] [nM] | inhibition [2] [%] |
| --- | --- | --- |
| O=C(NCc1cc(C(F)(F)F)cc(C(F)(F)F)c1)[C@@H](NCCN1CCCCC1)c1ccc(F)cc1 | 175 |  |
| CN(C)CCN[C@H](CNS(=O)(=O)c1cc(C(F)(F)F)cc(C(F)(F)F)c1)c1ccccc1 |  | 0 |
| CN(C)CCN[C@H](C(=O)NCc1ccc(C(F)(F)F)cc1)c1ccccc1 |  | 7 |
| CN(C)CCN[C@H](COCc1cc(C(F)(F)F)cc(C(F)(F)F)c1)c1ccccc1 |  | 6 |
| O=C(NCc1cc(C(F)(F)F)cc(C(F)(F)F)c1)[C@@H](NCCN1CCCCCC1)c1ccccc1 | 400 |  |
| Nc1ccc(C(F)(F)F)cc1C(=O)NCC(=O)NCC1CCN(Cc2ccc(Cl)cc2)CC1 | 200 |  |
| O=C(NCc1cc(C(F)(F)F)cc(C(F)(F)F)c1)[C@@H](NCCCN1CCCCC1)c1ccccc1 |  | 26 |
| CN(C)CCN[C@H](C(=O)NCc1ccccc1C(F)(F)F)c1ccccc1 |  | 1 |
| O=C(NCc1cc(C(F)(F)F)cc(C(F)(F)F)c1)[C@@H](NCCN1CCC(c2ccccc2)CC1)c1ccccc1 | 822 |  |
| CN(C)CCN[C@H](CN(Cc1cc(C(F)(F)F)cc(C(F)(F)F)c1)S(C)(=O)=O)c1ccccc1 |  | 0 |
| O=C(NCc1cc(C(F)(F)F)cc(C(F)(F)F)c1)C(NCCN1CCCCC1)c1ccccc1 (stereo unspecified) | 342 |  |
| CC1CCCCN1CCN[C@H](C(=O)NCc1cc(C(F)(F)F)cc(C(F)(F)F)c1)c1ccccc1 (stereo partly specified) | 838 |  |
| CN(C)CCN[C@H](C(=O)NCc1cc(C(F)(F)F)cc(C(F)(F)F)c1)C1CCCCC1 |  | 9 |
| CC(=O)N(Cc1cc(C(F)(F)F)cc(C(F)(F)F)c1)C[C@@H](NCCN(C)C)c1ccccc1 |  | 4 |
| CN(C)CCN[C@H](C(=O)NCc1cccc(C(F)(F)F)c1)c1ccccc1 |  | 5 |
| Cc1cc(C)cc(CNC(=O)[C@@H](NCCN(C)C)c2ccccc2)c1 |  | 0 |
| CN(C)CCN[C@H](CN(C)S(=O)(=O)c1cc(C(F)(F)F)cc(C(F)(F)F)c1)c1ccccc1 |  | 0 |

The next lines start with the values.

| IC50 [1] [nM] | inhibition [2] [%] | Compound |
| --- | --- | --- |
|  | 8 | CN(C)CCN[C@@H](C(=O)NCc1cc(C(F)(F)F)cc(C(F)(F)F)c1)c1ccc(F)cc1 |
|  | 1 | CN(C)CCN[C@@H](Cc1ccc(F)cc1)C(=O)NCc1cc(C(F)(F)F)cc(C(F)(F)F)c1 |
| 865 |  | CN(C)CCN[C@@H](C(=O)NCc1cc(C(F)(F)F)cc(C(F)(F)F)c1)c1cccs1 |
|  | 20 | CN(C)CCN[C@H](C(=O)N(C)Cc1cc(C(F)(F)F)cc(C(F)(F)F)c1)c1ccccc1 |
| 592 |  | CN(C)CCNC(C(=O)NCc1cc(C(F)(F)F)cc(C(F)(F)F)c1)c1ccco1 (stereo unspecified) |
|  | 28 | CC(NC(=O)[C@@H](NCCN(C)C)c1ccccc1)c1cc(C(F)(F)F)cc(C(F)(F)F)c1 (stereo partly specified) |
|  | 17 | CN(C)CCNC(C(=O)NCc1cc(C(F)(F)F)cc(C(F)(F)F)c1)c1cccc(Br)c1 (stereo unspecified) |
| 1100 |  | CN(C)CCNC(C(=O)NCc1cc(C(F)(F)F)cc(C(F)(F)F)c1)c1ccc(Cl)cc1 (stereo unspecified) |
|  | 0 | CN(C)CCN[C@H](CNC(=O)c1cc(C(F)(F)F)cc(C(F)(F)F)c1)c1ccccc1 |
|  | 0 | CN(C)CCNCC(=O)NCc1cc(C(F)(F)F)cc(C(F)(F)F)c1 |
| 521 |  | O=C(NCc1cc(C(F)(F)F)cc(C(F)(F)F)c1)C(NCCN1CCCC1)c1ccccc1 (stereo unspecified) |
| 678 |  | CCN(CC)CCNC(C(=O)NCc1cc(C(F)(F)F)cc(C(F)(F)F)c1)c1ccccc1 (stereo unspecified) |
|  | 47 | COc1ccc([C@H](NCCN(C)C)C(=O)NCc2cc(C(F)(F)F)cc(C(F)(F)F)c2)cc1 |
| 1000 |  | CN(C)CCN[C@H](C(=O)NCc1cc(C(F)(F)F)cc(C(F)(F)F)c1)c1ccccc1 |
|  | 0 | COCCNC(C(=O)NCc1cc(C(F)(F)F)cc(C(F)(F)F)c1)c1ccccc1 (stereo unspecified) |
|  | 25 | CN(C)CCNC(C(=O)NCc1cc(C(F)(F)F)cc(C(F)(F)F)c1)c1ccc(Br)cc1 (stereo unspecified) |
|  | 0 | CC(C)CCNC(C(=O)NCc1cc(C(F)(F)F)cc(C(F)(F)F)c1)c1ccccc1 (stereo unspecified) |
|  | 14 | NCCNC(C(=O)NCc1cc(C(F)(F)F)cc(C(F)(F)F)c1)c1ccccc1 (stereo unspecified) |
|  | 33 | CN(C)CCNC(C(=O)NCc1cc(C(F)(F)F)cc(C(F)(F)F)c1)c1ccc(F)c(F)c1 (stereo unspecified) |
